Results as given in ChEMBL document CHEMBL1153517, “Synthesis and biological evaluation of imidazole thioacetanilides as novel non-nucleoside HIV-1 reverse transcriptase inhibitors” (Bioorg Med Chem, 2009).

System: not listed separately
Assay: Selectivity index, ratio of CC50 for human MT4 cells to EC50 for HIV2 ROD
Format: toxicity, cell-based
Settings: MT4 cells, read-out: Ratio CC50/EC50
Summary of the method: (§1)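 Ratio of CC₅₀ to EC₅₀. Both come from a 5-day MTT assay in MT-4 cells, using parallel mock-infected wells and wells infected with the named virus strain (100–300 CCID₅₀), with serial fivefold compound dilutions in triplicate.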

Q: For `Cc1ccc(-n2ccnc2SCC(=O)Nc2ccccc2Cl)cc1`, which selectivity ratio is on record?
A: Its selectivity ratio is < 1.

Q: For `Cc1ccccc1NC(=O)CSc1nccn1-c1ccc(Cl)cc1`, which selectivity ratio is on record?
A: Its selectivity ratio is < 1.

Q: With `Cc1ccc(-n2ccnc2SCC(=O)Nc2ccccc2F)cc1` as the molecule, how does the selectivity ratio read?
A: The selectivity ratio was < 1.

Q: Which selectivity ratio does the source give for `Cc1ccc(NC(=O)CSc2nccn2-c2ccc(Cl)cc2)c(Br)c1` here?
A: The selectivity ratio was < 1.

Q: With `COc1ccc(-n2ccnc2SCC(=O)Nc2ccccc2[N+](=O)[O-])cc1` as the molecule, how does the selectivity ratio read?
A: Its selectivity ratio is < 1.

Q: With `Cc1ccc(-n2ccnc2SCC(=O)Nc2ccccc2[N+](=O)[O-])cc1` as the molecule, how does the selectivity ratio read?
A: The selectivity ratio was < 1.

Q: Which selectivity ratio does the source give for `Cc1ccc(NC(=O)CSc2nccn2-c2cccc3ccccc23)c(Br)c1` here?
A: The selectivity ratio was < 1.

Q: For `Cc1ccc(-n2ccnc2SCC(=O)Nc2ccc(C)cc2Br)cc1`, which selectivity ratio is on record?
A: The selectivity ratio was < 1.

Q: Which selectivity ratio does the source give for `O=C(CSc1nccn1-c1cccc2ccccc12)Nc1ccccc1Br` here?
A: The selectivity ratio was < 1.

Q: Which selectivity ratio does the source give for `O=C(CSc1nccn1-c1cccc2ccccc12)Nc1ccccc1F` here?
A: Its selectivity ratio is < 1.

Q: Which selectivity ratio does the source give for `Cc1ccccc1NC(=O)CSc1nccn1-c1cccc2ccccc12` here?
A: Its selectivity ratio is < 1.

Q: For `Cc1ccc(-n2ccnc2SCC(=O)Nc2ccccc2C)cc1`, which selectivity ratio is on record?
A: Its selectivity ratio is < 1.

Q: With `Cc1ccc(-n2ccnc2SCC(=O)Nc2ccccc2Br)cc1` as the molecule, how does the selectivity ratio read?
A: The selectivity ratio was < 1.

Q: For `COc1ccc(-n2ccnc2SCC(=O)Nc2ccc(C)cc2Br)cc1`, which selectivity ratio is on record?
A: Its selectivity ratio is < 1.

Q: For `O=C(CSc1nccn1-c1cccc2ccccc12)Nc1ccccc1[N+](=O)[O-]`, which selectivity ratio is on record?
A: Its selectivity ratio is < 1.

System: Human immunodeficiency virus 1
Assay: Antiviral activity against HIV1 3B infected in human MT4 cells assessed as virus-induced cytopathic effect by MTT assay
Format: functional, organism-based
Settings: Human immunodeficiency virus 1, 3B
Summary of the method: (§2)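 MT-4 cells (exponentially growing, resuspended at 6 × 10⁵ cells/mL) are infected with HIV-1 IIIB or HIV-2 ROD stock at 100–300 CCID₅₀. Serial fivefold compound dilutions are added at the start, in triplicate wells. After 5 days, viability is read by MTT reduction at OD540, using the median OD of three wells. EC₅₀ is the concentration giving 50% protection from the viral cytopathic effect.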

Q: For `Cc1ccc(-n2ccnc2SCC(=O)Nc2ccccc2Cl)cc1`, which EC50 is on record?
A: Its EC50 is 4.97 µM.

Q: With `Cc1ccccc1NC(=O)CSc1nccn1-c1ccc(Cl)cc1` as the molecule, how does the EC50 read?
A: The EC50 was 35.4 µM.

Q: With `Cc1ccc(-n2ccnc2SCC(=O)Nc2ccccc2F)cc1` as the molecule, how does the EC50 read?
A: Its EC50 is > 37.9 µM.

Q: For `Cc1ccc(NC(=O)CSc2nccn2-c2ccc(Cl)cc2)c(Br)c1`, which EC50 is on record?
A: Its EC50 is ≥ 55.2 µM.

Q: For `COc1ccc(-n2ccnc2SCC(=O)Nc2ccccc2[N+](=O)[O-])cc1`, which EC50 is on record?
A: The EC50 was 17.9 µM.

Q: For `Cc1ccc(-n2ccnc2SCC(=O)Nc2ccccc2[N+](=O)[O-])cc1`, which EC50 is on record?
A: Its EC50 is 1.03 µM.

Q: Which EC50 does the source give for `Cc1ccc(NC(=O)CSc2nccn2-c2cccc3ccccc23)c(Br)c1` here?
A: The EC50 was 0.73 µM.

Q: Which EC50 does the source give for `Cc1ccc(-n2ccnc2SCC(=O)Nc2ccc(C)cc2Br)cc1` here?
A: Its EC50 is > 80.8 µM.

Q: With `O=C(CSc1nccn1-c1cccc2ccccc12)Nc1ccccc1Br` as the molecule, how does the EC50 read?
A: The EC50 was 0.64 µM.

Q: For `O=C(CSc1nccn1-c1cccc2ccccc12)Nc1ccccc1F`, which EC50 is on record?
A: Its EC50 is 1.78 µM.

Q: Which EC50 does the source give for `Cc1ccccc1NC(=O)CSc1nccn1-c1cccc2ccccc12` here?
A: The EC50 was 2.46 µM.

Q: For `Cc1ccc(-n2ccnc2SCC(=O)Nc2ccccc2C)cc1`, which EC50 is on record?
A: The EC50 was 30.9 µM.

Q: With `Cc1ccc(-n2ccnc2SCC(=O)Nc2ccccc2Br)cc1` as the molecule, how does the EC50 read?
A: The EC50 was 5.15 µM.

Q: With `COc1ccc(-n2ccnc2SCC(=O)Nc2ccc(C)cc2Br)cc1` as the molecule, how does the EC50 read?
A: The EC50 was > 25.8 µM.

Q: Which EC50 does the source give for `O=C(CSc1nccn1-c1cccc2ccccc12)Nc1ccccc1[N+](=O)[O-]` here?
A: The EC50 was 0.18 µM.

System: Human immunodeficiency virus 2
Assay: Antiviral activity against HIV2 ROD infected in human MT4 cells assessed as virus-induced cytopathic effect by MTT assay
Format: functional, organism-based
Settings: Human immunodeficiency virus 2, ISOLATE ROD
Summary of the method: as §2

Q: For `Cc1ccc(-n2ccnc2SCC(=O)Nc2ccccc2Cl)cc1`, which EC50 is on record?
A: The EC50 was > 33.7 µM.

Q: For `Cc1ccccc1NC(=O)CSc1nccn1-c1ccc(Cl)cc1`, which EC50 is on record?
A: Its EC50 is > 160 µM.

Q: With `Cc1ccc(-n2ccnc2SCC(=O)Nc2ccccc2F)cc1` as the molecule, how does the EC50 read?
A: Its EC50 is > 37.9 µM.

Q: Which EC50 does the source give for `Cc1ccc(NC(=O)CSc2nccn2-c2ccc(Cl)cc2)c(Br)c1` here?
A: Its EC50 is > 204 µM.

Q: With `COc1ccc(-n2ccnc2SCC(=O)Nc2ccccc2[N+](=O)[O-])cc1` as the molecule, how does the EC50 read?
A: Its EC50 is > 161 µM.

Q: With `Cc1ccc(-n2ccnc2SCC(=O)Nc2ccccc2[N+](=O)[O-])cc1` as the molecule, how does the EC50 read?
A: The EC50 was > 131 µM.

Q: Which EC50 does the source give for `Cc1ccc(NC(=O)CSc2nccn2-c2cccc3ccccc23)c(Br)c1` here?
A: Its EC50 is > 29.4 µM.

Q: For `Cc1ccc(-n2ccnc2SCC(=O)Nc2ccc(C)cc2Br)cc1`, which EC50 is on record?
A: The EC50 was > 80.8 µM.

Q: With `O=C(CSc1nccn1-c1cccc2ccccc12)Nc1ccccc1Br` as the molecule, how does the EC50 read?
A: Its EC50 is > 30.5 µM.

Q: For `O=C(CSc1nccn1-c1cccc2ccccc12)Nc1ccccc1F`, which EC50 is on record?
A: The EC50 was > 34.7 µM.

Q: For `Cc1ccccc1NC(=O)CSc1nccn1-c1cccc2ccccc12`, which EC50 is on record?
A: Its EC50 is > 34.6 µM.

Q: With `Cc1ccc(-n2ccnc2SCC(=O)Nc2ccccc2C)cc1` as the molecule, how does the EC50 read?
A: The EC50 was > 147 µM.

Q: For `Cc1ccc(-n2ccnc2SCC(=O)Nc2ccccc2Br)cc1`, which EC50 is on record?
A: The EC50 was > 39.3 µM.

Q: Which EC50 does the source give for `COc1ccc(-n2ccnc2SCC(=O)Nc2ccc(C)cc2Br)cc1` here?
A: Its EC50 is > 25.8 µM.

Q: Which EC50 does the source give for `O=C(CSc1nccn1-c1cccc2ccccc12)Nc1ccccc1[N+](=O)[O-]` here?
A: Its EC50 is > 28.8 µM.

System: not listed separately
Assay: Cytotoxicity against human MT4 cells by MTT assay
Format: cell-based
Settings: not given
Summary of the method: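 Mock-infected MT-4 cells (6 × 10⁵ cells/mL) are run in parallel triplicate wells with serial fivefold compound dilutions and culture medium in place of virus. After 5 days, MTT formazan is read at OD540, using the median OD of three wells. CC₅₀ is the concentration that cuts absorbance of the mock-infected control by 50%.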

Q: For `Cc1ccc(-n2ccnc2SCC(=O)Nc2ccccc2Cl)cc1`, which CC50 is on record?
A: Its CC50 is 33.7 µM.

Q: Which CC50 does the source give for `Cc1ccccc1NC(=O)CSc1nccn1-c1ccc(Cl)cc1` here?
A: Its CC50 is 160 µM.

Q: For `Cc1ccc(-n2ccnc2SCC(=O)Nc2ccccc2F)cc1`, which CC50 is on record?
A: Its CC50 is 37.9 µM.

Q: Which CC50 does the source give for `Cc1ccc(NC(=O)CSc2nccn2-c2ccc(Cl)cc2)c(Br)c1` here?
A: Its CC50 is 221 µM.

Q: With `COc1ccc(-n2ccnc2SCC(=O)Nc2ccccc2[N+](=O)[O-])cc1` as the molecule, how does the CC50 read?
A: The CC50 was 161 µM.

Q: For `Cc1ccc(-n2ccnc2SCC(=O)Nc2ccccc2[N+](=O)[O-])cc1`, which CC50 is on record?
A: The CC50 was 131 µM.

Q: Which CC50 does the source give for `Cc1ccc(NC(=O)CSc2nccn2-c2cccc3ccccc23)c(Br)c1` here?
A: The CC50 was 29.4 µM.

Q: Which CC50 does the source give for `Cc1ccc(-n2ccnc2SCC(=O)Nc2ccc(C)cc2Br)cc1` here?
A: The CC50 was 80.8 µM.

Q: With `O=C(CSc1nccn1-c1cccc2ccccc12)Nc1ccccc1Br` as the molecule, how does the CC50 read?
A: Its CC50 is 30.5 µM.

Q: With `O=C(CSc1nccn1-c1cccc2ccccc12)Nc1ccccc1F` as the molecule, how does the CC50 read?
A: The CC50 was 34.7 µM.

Q: For `Cc1ccccc1NC(=O)CSc1nccn1-c1cccc2ccccc12`, which CC50 is on record?
A: Its CC50 is 34.6 µM.

Q: For `Cc1ccc(-n2ccnc2SCC(=O)Nc2ccccc2C)cc1`, which CC50 is on record?
A: Its CC50 is 147 µM.

Q: For `Cc1ccc(-n2ccnc2SCC(=O)Nc2ccccc2Br)cc1`, which CC50 is on record?
A: Its CC50 is 39.3 µM.

Q: With `COc1ccc(-n2ccnc2SCC(=O)Nc2ccc(C)cc2Br)cc1` as the molecule, how does the CC50 read?
A: Its CC50 is 25.8 µM.

Q: For `O=C(CSc1nccn1-c1cccc2ccccc12)Nc1ccccc1[N+](=O)[O-]`, which CC50 is on record?
A: The CC50 was 28.8 µM.

System: not listed separately
Assay: Selectivity index, ratio of CC50 for human MT4 cells to EC50 for HIV1 3B
Format: toxicity, cell-based
Settings: MT4 cells, read-out: Ratio CC50/EC50
Summary of the method: as §1

Q: Which selectivity ratio does the source give for `Cc1ccc(-n2ccnc2SCC(=O)Nc2ccccc2Cl)cc1` here?
A: The selectivity ratio was 7.

Q: Which selectivity ratio does the source give for `Cc1ccccc1NC(=O)CSc1nccn1-c1ccc(Cl)cc1` here?
A: Its selectivity ratio is 5.

Q: With `Cc1ccc(-n2ccnc2SCC(=O)Nc2ccccc2F)cc1` as the molecule, how does the selectivity ratio read?
A: The selectivity ratio was < 1.

Q: Which selectivity ratio does the source give for `Cc1ccc(NC(=O)CSc2nccn2-c2ccc(Cl)cc2)c(Br)c1` here?
A: The selectivity ratio was 64.

Q: Which selectivity ratio does the source give for `COc1ccc(-n2ccnc2SCC(=O)Nc2ccccc2[N+](=O)[O-])cc1` here?
A: Its selectivity ratio is > 9.

Q: Which selectivity ratio does the source give for `Cc1ccc(-n2ccnc2SCC(=O)Nc2ccccc2[N+](=O)[O-])cc1` here?
A: Its selectivity ratio is 126.

Q: With `Cc1ccc(NC(=O)CSc2nccn2-c2cccc3ccccc23)c(Br)c1` as the molecule, how does the selectivity ratio read?
A: The selectivity ratio was 40.

Q: With `Cc1ccc(-n2ccnc2SCC(=O)Nc2ccc(C)cc2Br)cc1` as the molecule, how does the selectivity ratio read?
A: Its selectivity ratio is 66.

Q: With `O=C(CSc1nccn1-c1cccc2ccccc12)Nc1ccccc1Br` as the molecule, how does the selectivity ratio read?
A: The selectivity ratio was 48.

Q: With `O=C(CSc1nccn1-c1cccc2ccccc12)Nc1ccccc1F` as the molecule, how does the selectivity ratio read?
A: The selectivity ratio was 20.

Q: Which selectivity ratio does the source give for `Cc1ccccc1NC(=O)CSc1nccn1-c1cccc2ccccc12` here?
A: The selectivity ratio was 14.

Q: With `Cc1ccc(-n2ccnc2SCC(=O)Nc2ccccc2C)cc1` as the molecule, how does the selectivity ratio read?
A: The selectivity ratio was 5.

Q: With `Cc1ccc(-n2ccnc2SCC(=O)Nc2ccccc2Br)cc1` as the molecule, how does the selectivity ratio read?
A: Its selectivity ratio is 8.

Q: For `COc1ccc(-n2ccnc2SCC(=O)Nc2ccc(C)cc2Br)cc1`, which selectivity ratio is on record?
A: The selectivity ratio was < 1.

Q: For `O=C(CSc1nccn1-c1cccc2ccccc12)Nc1ccccc1[N+](=O)[O-]`, which selectivity ratio is on record?
A: Its selectivity ratio is 162.
